# How the values were obtained:
# HeLa = experiment: Cytotoxicity concentration in HeLa cells; assay type: cell-based; conditions: human
# Summary of the method: (§1)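 HeLa monolayers were seeded at (1.0-1.3) × 10^5 cells/well, grown 24 h at 36 °C in 5% CO2 to 60–75% cover, then refed with maintenance medium (1-2% heat-inactivated FCS) containing two-fold serial compound dilutions made from a 200 μg/mL stock in Me2SO/medium, with final Me2SO ≤0.1%. Cells were challenged with 10-100 TCID50 virus, and CPE was read microscopically at 48 and 72 h. MIC50 was the lowest concentration giving ≥50% CPE reduction versus virus control. Cytotoxicity was the lowest concentration causing cell death, a growth change or a morphology change in uninfected cultures.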
# Coxsackievirus [1] = experiment: Ratio of the MIC50 of 6-(4-Nitro-phenoxy)-nicotinonitrile compared to compound obtained in the same test for coxsackie A21; assay type: functional
# Summary of the method: (§2)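 Relative activity was calculated as the MIC50 of the positive control 5-cyano-2-(4-nitrophenoxy)pyridine divided by the MIC50 of the test compound. Both were measured in parallel in the same HeLa CPE test (48/72 h microscopic reading) against RV-1A, RV-2 or coxsackievirus A21.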
# Coxsackievirus [2] = experiment: Lowest concentration to reduce viral effect by 50% or more against coxsackie virus A21; assay type: functional; summary of the method: as §1
# Enterovirus [3] = experiment: Lowest concentration to reduce viral effect by 50% or more against Rhinovirus (RV)-2; assay type: functional; summary of the method: as §1
# Enterovirus [4] = experiment: Ratio of the MIC50 of 6-(4-Nitro-phenoxy)-nicotinonitrile compared to compound obtained in the same test for Rhinovirus (RV)-2; assay type: functional; summary of the method: as §2
# Enterovirus [5] = experiment: Lowest concentration to reduce viral effect by 50% or more against Rhinovirus (RV)-1A; assay type: functional; summary of the method: as §1
# Enterovirus [6] = experiment: Ratio of the MIC50 of 6-(4-Nitro-phenoxy)-nicotinonitrile compared to compound obtained in the same test for Rhinovirus (RV)-1A; assay type: functional; summary of the method: as §2
# Enterovirus [7] = experiment: Compound was evaluated for inhibition of rhinovirus RV-Hanks 75%; assay type: functional
# Enterovirus [8] = experiment: Compound was evaluated for inhibition of rhinovirus RV-Hanks at a dose of 50 ug/mL by < 50%; assay type: functional
SMILES,Toxicity (HeLa) [µM],Relative activity (Coxsackievirus [1]),MIC50 (Coxsackievirus [2]) [µM],MIC50 (Enterovirus [3]) [µM],Relative activity (Enterovirus [4]),MIC50 (Enterovirus [5]) [µM],Relative activity (Enterovirus [6]),Inhibition (Enterovirus [7]) [%],inhibition at 50 µg/mL (Enterovirus [8]) [%]
N#Cc1cc([N+](=O)[O-])ccc1Oc1ccccc1Br,> 31,3.3,0.41,0.94,11.1,1.6,12.9,,
N#Cc1cccnc1Oc1ccc(Cl)c(Cl)c1,> 189,1.1,12,24,1.1,47,0.55,,
N#Cc1cc([N+](=O)[O-])ccc1Oc1ccccc1,> 42,0.96,2.7,5.4,3.8,5.4,3.8,,
N#Cc1ccc(Oc2ccc(Cl)cc2)nc1,> 433,0.48,54,54,2,54,1.9,,
CS(=O)(=O)c1ccc(Oc2ccc(Cl)cc2)cc1,44,11.8,2.2,4.4,5.9,4.4,11.8,,
O=[N+]([O-])c1ccc(Oc2ccc(Cl)c(Cl)c2)cc1,352,5.9,0.88,22,2.4,4.6,5.6,65,30
CS(=O)(=O)c1ccc(Oc2ccc([N+](=O)[O-])cc2)cc1,171,6.1,0.85,21.3,2.4,42.7,1.2,,
CSc1ccc(Oc2ccc(Cl)c(Cl)c2)nc1,87,4.6,9,9,5.8,4,6.5,,
Cc1ccc(Oc2ccc(C#N)cn2)cc1,476,0.43,60,30,1.7,60,0.43,,
COc1cccc(Oc2ccc([N+](=O)[O-])cc2C#N)c1,> 185,2.8,4.6,9.3,1.4,23,1.1,,
CS(=O)(=O)c1ccc(Oc2ccc(Cl)c(Cl)c2)cc1,158,3.2,4.1,0.79,32.8,0.79,32.8,85,10
N#Cc1cc([N+](=O)[O-])ccc1Oc1cccc(Cl)c1,> 91,11.8,1.1,0.58,44.7,1.1,23.6,,
N#Cc1cc([N+](=O)[O-])ccc1Oc1ccc(Br)cc1,> 313,3.3,7.8,3.8,6.8,3.8,6.8,,
N#Cc1ccc(Oc2ccc(Cl)c(Cl)c2)cc1,24,11.3,2.3,9.5,2.7,9.5,2.7,,
N#Cc1cc([N+](=O)[O-])ccc1Oc1ccc(Cl)cc1,> 364,7.2,3.6,2.8,9.3,1.4,18.5,,
N#Cc1cc([N+](=O)[O-])ccc1Oc1ccc(Cl)cc1Cl,> 324,13.3,3.9,0.52,49.8,0.97,85.6,,
N#Cc1cc([N+](=O)[O-])ccc1Oc1ccc(C(F)(F)F)cc1,162,13,2,1,13,10,1.3,,
N#Cc1ccnc(Oc2ccc(Cl)c(Cl)c2)c1,> 189,1.1,12,12,2.2,24,1.1,,
Cc1ccc(Oc2ccc(S(C)(=O)=O)cc2)cc1,203,1,25.4,25.4,1,50.8,0.51,,
O=C(O)c1cc([N+](=O)[O-])ccc1Oc1ccc(Cl)c(Cl)c1,305,0.34,76.2,38.1,1.4,19,2.7,,
CS(=O)(=O)c1ccc(Oc2ccc(Br)cc2)cc1,38,2.5,7.6,1,19.7,1.9,9.8,,
N#Cc1ccc(Oc2ccc([N+](=O)[O-])cc2C#N)cc1,> 38,0.33,18.9,9.4,1.1,9.4,2.2,,
Cc1ccc(Oc2ccc([N+](=O)[O-])cc2C#N)cc1,39,2.2,2.4,5.1,2,5.1,4.1,,
CC(=O)c1ccc(Oc2ccc([N+](=O)[O-])cc2C#N)cc1,> 177,0.68,3.5,11.1,1.2,22.2,0.59,,
N#Cc1cc([N+](=O)[O-])ccc1Oc1c(Cl)cccc1Cl,> 65,0.8,16.2,0.52,25,3.9,5.3,,
N#Cc1cc([N+](=O)[O-])ccc1Oc1cccc2ccccc12,> 172,1.2,10.8,1.1,11.8,4.3,6,,
COc1ccc(Oc2ccc(S(C)(=O)=O)cc2)cc1,> 180,0.29,90,45,0.58,22.5,0.58,,
N#Cc1cc([N+](=O)[O-])ccc1Oc1cc(Cl)ccc1Cl,> 162,13,2,0.52,25,0.26,50,,

# Reference: ChEMBL document CHEMBL1123507, “Antipicornavirus activity of substituted phenoxybenzenes and phenoxypyridines” (J Med Chem, 1986)
